Data set [1] addresses T1, Amine oxidase [flavin-containing] B (Homo sapiens, UniProt P27338).
T1 sequence (P27338 whole entry): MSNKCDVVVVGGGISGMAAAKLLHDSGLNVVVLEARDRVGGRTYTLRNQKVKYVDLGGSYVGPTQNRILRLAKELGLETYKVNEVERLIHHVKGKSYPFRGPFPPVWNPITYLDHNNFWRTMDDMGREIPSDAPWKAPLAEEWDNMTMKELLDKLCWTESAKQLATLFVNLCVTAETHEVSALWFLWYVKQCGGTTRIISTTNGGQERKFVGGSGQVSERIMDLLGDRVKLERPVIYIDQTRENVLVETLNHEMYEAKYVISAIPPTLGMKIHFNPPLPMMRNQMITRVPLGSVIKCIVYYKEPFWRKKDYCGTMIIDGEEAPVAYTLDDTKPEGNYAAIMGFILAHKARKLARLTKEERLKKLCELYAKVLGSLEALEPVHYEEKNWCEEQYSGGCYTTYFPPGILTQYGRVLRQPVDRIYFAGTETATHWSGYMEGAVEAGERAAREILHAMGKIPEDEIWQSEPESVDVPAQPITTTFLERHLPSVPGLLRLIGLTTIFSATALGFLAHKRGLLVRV
As to the kind of experiment: Binding affinity to MAO-B in human brain white matter at 4 MBq after 90 mins by autoradiography. It counts as tissue-based. Particulars: 1.5 h. The method in brief:
(§1)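 100 μm whole-hemisphere post-mortem brain sections (control subject, 11 h post-mortem, stored at −25 °C) incubated 90 min at room temperature with 4 MBq/200 mL radiotracer in 50 mM TRIS pH 7.4 (NaCl 120 mM, KCl 5 mM, CaCl2 2 mM, 0.1% albumin); washed 3 × 5 min in buffer, dipped in ice-cold water, dried, phosphorimaged.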

The target in data set [2] is T1, Amine oxidase [flavin-containing] B. As to the kind of experiment: Binding affinity to MAO-B in human brain white matter at 4 MBq after 90 mins by autoradiography in presence of 10 uM MAO-B inhibitor L-deprenyl. Particulars: 1.5 h. It counts as tissue-based. The method in brief:
as §1

Data set [3] has the same target. As to the kind of experiment: Binding affinity to MAO-B in human brain white matter at 4 MBq after 90 mins by autoradiography in presence of 10 uM MAO-B inhibitor rasagiline. It counts as tissue-based. Particulars: 1.5 h. The method in brief:
as §1

Data set [4] has the same target. Kind of data set: Binding affinity to MAO-B in human brain white matter at 4 MBq after 90 mins by autoradiography in presence of 10 uM MAO-A inhibitor pirlindole. Particulars: 1.5 h. It counts as tissue-based. The method in brief: as §1
For data set [5] the target is unchanged. Kind of data set: Binding affinity to MAO-B in human brain cortical gray matter at 4 MBq after 90 mins by autoradiography. The data set is classed as tissue-based. Particulars: 1.5 h. In outline: as §1
Data set [6] shares this target. Kind of data set: Binding affinity to MAO-B in human brain cortical gray matter at 4 MBq after 90 mins by autoradiography in presence of 10 uM MAO-A inhibitor pirlindole. It counts as tissue-based. Particulars: 1.5 h. The method in brief:
as §1

The target is the same in data set [7]. Kind of data set: Binding affinity to MAO-B in human brain cortical gray matter at 4 MBq after 90 mins by autoradiography in presence of 10 uM MAO-B inhibitor rasagiline. Particulars: 1.5 h. The data set is classed as tissue-based. The method in brief:
as §1

Data set [8] has the same target. As to the kind of experiment: Binding affinity to MAO-B in human brain hippocampus at 4 MBq after 90 mins by autoradiography. It counts as tissue-based. Particulars: 1.5 h. In outline:
as §1

Data set [9] has the same target. Kind of data set: Binding affinity to MAO-B in human brain cortical gray matter at 4 MBq after 90 mins by autoradiography in presence of 10 uM MAO-B inhibitor L-deprenyl. Particulars: 1.5 h. The data set is classed as tissue-based. In outline:
as §1

The target in data set [10] is T2, Amine oxidase [flavin-containing] A (Homo sapiens, UniProt P21397).
T2 sequence (P21397 whole entry): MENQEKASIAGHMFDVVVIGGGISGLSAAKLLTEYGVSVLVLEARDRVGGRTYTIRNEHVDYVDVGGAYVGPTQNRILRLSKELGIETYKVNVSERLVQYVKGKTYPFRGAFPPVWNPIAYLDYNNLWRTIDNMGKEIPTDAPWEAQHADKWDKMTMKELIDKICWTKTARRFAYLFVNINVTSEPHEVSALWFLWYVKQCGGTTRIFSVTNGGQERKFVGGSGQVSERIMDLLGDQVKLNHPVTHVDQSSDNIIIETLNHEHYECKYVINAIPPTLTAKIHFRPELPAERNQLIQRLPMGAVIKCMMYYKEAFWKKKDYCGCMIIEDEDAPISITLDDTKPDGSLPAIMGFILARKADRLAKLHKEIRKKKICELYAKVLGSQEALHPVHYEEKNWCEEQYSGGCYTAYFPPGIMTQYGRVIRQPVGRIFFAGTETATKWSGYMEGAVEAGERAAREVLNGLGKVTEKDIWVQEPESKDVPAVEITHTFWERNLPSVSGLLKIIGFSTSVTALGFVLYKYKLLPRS
As to the kind of experiment: Binding affinity to MAO-A in human brain Alzheimer disease slices at 4 MBq after 90 mins by autoradiography. Particulars: 1.5 h.

Data set [11] concerns Brain. Kind of data set: Drug uptake in NMRI mouse brain at 0.178 MBq, iv after 30 mins post injection by gamma counting. The data set is classed as ADME, organism-based. Particulars: in vivo, 0.5 h. In outline:
(§2)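 NMRI mice (25.0–31.5 g), three per time point, each given 0.178 MBq tracer in 0.9% NaCl; killed by isoflurane overdose at each post-injection time; organs and blood excised and γ-counted; values decay-corrected and expressed as %ID/g.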

Data set [12] has as its system Brain. As to the kind of experiment: Drug uptake in NMRI mouse brain at 0.178 MBq, iv after 4 hrs by gamma counting. The data set is classed as ADME, organism-based. Particulars: in vivo. In outline:
as §2

Data set [13] deals with Brain. Kind of data set: Drug uptake in NMRI mouse brain at 0.178 MBq, iv after 2 mins post injection by gamma counting. The data set is classed as ADME, organism-based. Particulars: in vivo. In outline:
as §2

Data set [14] in a line: Fraction unbound in human plasma at 20 MBq after 10 mins by ultrafiltration. The data set is classed as ADME, cell-free. In outline:
(§3)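 Duplicate: 500 μL monkey or human plasma, or PBS pH 7.4 as control, mixed with 50 μL tracer formulation (~20 MBq in PBS), 10 min at room temperature; 200 μL ultrafiltered by centrifugation 15 min at 3000 rpm; total and filtrate well-counted; bound fraction corrected for membrane binding using PBS control.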

Data set [15] has as its target T1, Amine oxidase [flavin-containing] B. As to the kind of experiment: Binding affinity to MAO-B in human brain Alzheimer disease slices at 4 MBq after 90 mins by autoradiography. Particulars: 1.5 h.
For data set [16] the target is unchanged. As to the kind of experiment: Binding affinity to MAO-B in human brain Alzheimer disease slices at 4 MBq after 90 mins by autoradiography in presence of 10 uM MAO-B inhibitor L-deprenyl. Particulars: 1.5 h.
Data set [17] has the same target. As to the kind of experiment: Binding affinity to MAO-B in human brain Alzheimer disease slices at 4 MBq after 90 mins by autoradiography in presence of 10 uM MAO-A inhibitor pirlindole. Particulars: 1.5 h.
Data set [18] in a line: Fraction unbound in monkey plasma at 20 MBq after 10 mins by ultrafiltration. The data set is classed as ADME, cell-free, Macaca mulatta. Particulars: rhesus monkey. In outline:
as §3

For data set [19], the target named is T1, Amine oxidase [flavin-containing] B. Kind of data set: Binding affinity to MAO-B in human brain Alzheimer disease slices at 4 MBq after 90 mins by autoradiography in presence of 10 uM MAO-B inhibitor rasagiline. Particulars: 1.5 h.
Data set [20] can be described thus: Stability of the compound in PBS buffer assessed as half life at pH 7.4. The data set is classed as physicochemical.
Data set [21] concerns the target T1, Amine oxidase [flavin-containing] B. As to the kind of experiment: Inhibition of human recombinant MAO-B expressed in insect cells assessed as inhibition of kynuramine oxidation after 30 mins by fluorescence assay. It counts as cell-based.
For data set [22], the target named is T2, Amine oxidase [flavin-containing] A. As to the kind of experiment: Inhibition of human recombinant MAO-A expressed in insect cells assessed as inhibition of kynuramine oxidation after 30 mins by fluorescence assay.

The structures appear in SMILES notation.

As for `C#CCN(CC[18F])[C@H](C)Cc1ccccc1`, the Activity result is “Active” in [1]; “Active” in data set [2]; “Active” in [3]; “Active” in data set [4]; “Not Active” in data set [5].

Consider `C#CCN(C)[C@H](C)[C@@H]([18F])c1ccccc1`, for which the Activity result is reported as “Active” in [6], “Not Active” in data set [7], “Active” in data set [8] and “Not Active” in data set [9].

Usually fraction unbound stands for free concentration divided by total concentration. With `C#CCN(C)[C@H](C[18F])Cc1ccccc1`, the Activity result in data set [10] was “Not Active”; in data set [15], “Active”; in data set [16] it was “Not Active”; in data set [17], “Active”; in [19], “Not Active”. Further, the figures for the Drug uptake in [11], in data set [12] and in [13] were 1.9 % ID/g, 1.4 % ID/g and 5.2 % ID/g, respectively. Besides, the fraction unbound at 10 min, 20 MBq in data set [14] was determined as 0.168; in [18] it was 0.241.

By half-life is commonly meant the time needed for the level to fall by half in the phase considered. For orientation: IC50 means the point on the concentration scale where inhibition reaches its midpoint. On to `C#CCN(CCF)[C@H](C)Cc1ccccc1`, for which the half-life in [20] came out at 1.83 h. The IC50 in data set [21] was over 2000 nM.

With `C#CCN(C)[C@H](C)[C@H](F)c1ccccc1`, the half-life in data set [20] was 1.83 h. Also, the IC50 in data set [21] was over 2000 nM.

In the case of `C#CCN(C)[C@H](CF)Cc1ccccc1`, the half-life in [20] is 1.83 h. The IC50 was over 2000 nM in [22] and 170 nM in [21].

(Values after ChEMBL document CHEMBL1909627, “Synthesis of three novel fluorine-18 labeled analogues of L-deprenyl for positron emission tomography (PET) studies of monoamine oxidase B (MAO-B)” (J Med Chem, 2011).)
